Laboratory results reported in ChEMBL document CHEMBL1154400, “Pharmacokinetics of single- and multiple-dose oral clarithromycin in soft tissues determined by microdialysis” (Antimicrob Agents Chemother, 2007).

Assays:
[1] = Tmax in human plasma at 500 mg, po, bid for 3 to 5 days; type: ADME, organism-based
Procedure, shortened: (§1)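 Oral clarithromycin 500 mg b.i.d. for 3-5 days, starting 12 h after a single 250 mg dose; last dose given supervised on the morning of day 2 after a baseline blood draw and a 2-h trough dialysate. Sampling as on day 1: microdialysis of muscle and adipose tissue plus venous plasma over 8 h, HPLC. Dialysate concentrations corrected for individual recovery.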

Homo sapiens [2] = assay: Free AUC (0 to 24 hrs) in fasting human plasma at 250 mg, po; type: ADME, organism-based; settings: in vivo
[3] = AUC (0 to 24 hrs) in human plasma at 500 mg, po, bid for 3 to 5 days; type: ADME, organism-based; set-up: time < 24 hr, dose 500 mg, route oral; procedure, shortened: as §1
[4] = Drug uptake in human Skeletal muscles assessed as in vivo drug recovery by microdialysis; type: ADME, organism-based, Muscle tissue
Procedure, shortened: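 Retrodialysis after the 8-h sampling: clarithromycin 5 mg/liter added to the Ringer's perfusate (1.5 µl/min). Recovery (%) = 100 - 100 x Cdialysate/Cperfusate, taken as the mean of two measurements per subject, in muscle and adipose tissue probes.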

[5] = Cmax in human plasma at 500 mg, po, bid for 3 to 5 days; type: ADME, organism-based; set-up: dose 500 mg, route oral; procedure, shortened: as §1
[6] = Tmax in fasting human interstitial-space fluid of subcutaneous adipose tissue at 250 mg, po; type: ADME, organism-based
Procedure, shortened: (§2)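 Healthy male volunteers aged 25-37 y, fasting; single oral 250 mg tablet after 60-min probe equilibration. Microdialysis probes in skeletal muscle and subcutaneous adipose tissue, perfused with Ringer's at 1.5 µl/min; dialysate and antecubital venous blood sampled every 20 min to 4 h, then every 30 min to 8 h. HPLC assay. Interstitial concentration = 100 x Cdialysate/recovery.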

[7] = Tmax in fasting human interstitial-space fluid of skeletal muscle at 250 mg, po; type: ADME, organism-based, Muscle tissue; procedure, shortened: as §2
[8] = Protein binding in human plasma at 500 mg, po bid for 3 to 5 days; type: ADME, organism-based; settings: read-out: PPB (converted)
Procedure, shortened: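 Plasma ultrafiltration done for each volunteer on samples taken 80 and 180 min post-dose, after both the single dose and at steady state. 300 µl aliquots spun through 5,000-MW-cutoff regenerated-cellulose filters at 5,000 x g, 30 min, ambient temperature. Ultrafiltrate concentrations corrected for 5% mean membrane binding. Binding (%) = 100 - 100 x Cultrafiltrate corr/Cplasma total.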

[9] = Tmax in human interstitial-space fluid of skeletal muscle at 500 mg, po, bid for 3 to 5 days; type: ADME, organism-based, Muscle tissue; procedure, shortened: as §1
[10] = Terminal half life in fasting human interstitial-space fluid of subcutaneous adipose tissue at 250 mg, po; type: ADME, organism-based; settings: read-out: beta t1/2 (converted); procedure, shortened: as §2
[11] = Ratio of AUC (0 to 24 hrs) in fasting human interstitial-space fluid of skeletal muscle to free AUC (0 to 24 hrs) in fasting human plasma at 250 mg, po; type: ADME, organism-based; settings: read-out: Ratio AUC
Procedure, shortened: (§3)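 AUC0-8, AUC0-12 and AUC0-24 by the linear trapezoidal rule. Values at 12 h and 24 h extrapolated as C8 x e^(-kel x t) from the 8-h concentration. At steady state, AUC0-24 = AUC0-12 x 2. Tissue-to-free-plasma ratios use free plasma AUC, from each subject's own protein binding.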

[12] = Ratio of AUC (0 to 24 hrs) in human interstitial-space fluid of subcutaneous adipose tissue to free AUC (0 to 24 hrs) in human plasma at 500 mg, po bid
[13] = Tmax in fasting human plasma unbound fraction at 250 mg, po; type: ADME, organism-based
Procedure, shortened: (§4)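 Free plasma concentrations obtained by applying each volunteer's measured protein binding to total plasma concentrations, measured by HPLC after the 250 mg single dose or the 500 mg b.i.d. steady-state dose, with sampling over 8 h.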

[14] = AUC (0 to 24 hrs) in fasting human interstitial-space fluid of skeletal muscle at 250 mg, po; type: ADME, organism-based, Muscle tissue; set-up: time < 24 hr, dose 250 mg, route oral; procedure, shortened: as §2
[15] = Ratio of AUC (0 to 24 hrs) in fasting human interstitial-space fluid of subcutaneous adipose tissue to free AUC (0 to 24 hrs) in fasting human plasma at 250 mg, po; type: ADME, organism-based; settings: read-out: Ratio AUC; procedure, shortened: as §3
[16] = AUC (0 to 24 hrs) in human interstitial-space fluid of skeletal muscle at 500 mg, po, bid for 3 to 5 days; type: ADME, organism-based, Muscle tissue; set-up: dose 500 mg, time < 24 hr, route oral; procedure, shortened: as §1
Homo sapiens [17] = assay: Volume of distribution at steady state in human plasma at 500 mg, po, bid for 3 to 5 days; type: ADME, organism-based; settings: in vivo
Procedure, shortened: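 Healthy male volunteers (n=7, 25–37 y) took clarithromycin 500 mg orally b.i.d. for 3–5 days, with the last dose supervised. Venous blood (lithium heparin) was sampled every 20 min over 0–4 h and every 30 min over 4–8 h, and plasma was assayed by HPLC. Vss = CL × MRT, with CL = dose × F/AUC0-∞ and F taken as 55%. AUCs were calculated by the linear trapezoidal rule.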

[18] = Cmax in human interstitial-space fluid of subcutaneous adipose tissue at 500 mg, po, bid for 3 to 5 days; type: ADME, organism-based; procedure, shortened: as §1
[19] = Terminal half life in human plasma unbound fraction at 500 mg, po, bid for 3 to 5 days; type: ADME, organism-based; settings: read-out: beta t1/2 (converted); procedure, shortened: as §4
[20] = Terminal half life in human plasma at 500 mg, po, bid for 3 to 5 days; type: ADME, organism-based; settings: read-out: beta t1/2 (converted); procedure, shortened: as §1
[21] = AUC (0 to 8 hrs) in human interstitial-space fluid of subcutaneous adipose tissue at 500 mg, po, bid for 3 to 5 days; type: ADME, organism-based; procedure, shortened: as §1
[22] = AUC (0 to 8 hrs) in fasting human interstitial-space fluid of subcutaneous adipose tissue at 250 mg, po; type: ADME, organism-based; procedure, shortened: as §2
[23] = Tmax in human plasma unbound fraction at 500 mg, po, bid for 3 to 5 days; type: ADME, organism-based; procedure, shortened: as §4
[24] = Cmax in human interstitial-space fluid of skeletal muscle at 500 mg, po, bid for 3 to 5 days; type: ADME, organism-based, Muscle tissue; set-up: dose 500 mg, route oral; procedure, shortened: as §1
[25] = AUC (0 to 8 hrs) in fasting human interstitial-space fluid of skeletal muscle at 250 mg, po; type: ADME, organism-based, Muscle tissue; set-up: time < 8 hr, dose 250 mg, route oral; procedure, shortened: as §2
[26] = Terminal half life in fasting human plasma at 250 mg, po; type: ADME, organism-based; settings: read-out: beta t1/2 (converted); procedure, shortened: as §2

Tmax [1]: 3.2 h
fAUC (Homo sapiens [2]): 1210 ng·h/mL
AUC at 24 h [3]: 26800 ng·h/mL
Activity [4]: 54.3%
Cmax [5]: 2210 ng/mL
Tmax [6]: 3 h
Tmax [7]: 3 h
fraction unbound [8]: 0.231
Tmax [9]: 3.8 h
half-life [10]: 2.4 h
Kp uu [11]: 0.42
Kp uu [12]: 0.39
Tmax [13]: 2.6 h
AUC(0-t) at 24 h [14]: 480 ng·h/mL
Kp uu [15]: 0.29
AUC at 24 h [16]: 2420 ng·h/mL
Vdss (Homo sapiens [17]): 126.5 L
Cmax [18]: 230 ng/mL
half-life [19]: 3.7 h
half-life [20]: 3.7 h
AUC [21]: 840 ng·h/mL
AUC(0-t) [22]: 240 ng·h/mL
Tmax [23]: 3.2 h
Cmax [24]: 230 ng/mL
AUC(0-t) at 8 h [25]: 290 ng·h/mL
half-life [26]: 1.9 h
Compound: CC[C@H]1OC(=O)[C@H](C)[C@@H](O[C@H]2C[C@@](C)(OC)[C@@H](O)[C@H](C)O2)[C@H](C)[C@@H](O[C@@H]2O[C@H](C)C[C@H](N(C)C)[C@H]2O)[C@](C)(OC)C[C@@H](C)C(=O)[C@H](C)[C@@H](O)[C@]1(C)O [CLARITHROMYCIN]
